Active and inactive are the calls of the source. The rule behind the calls is not given here.
Experiments:
Type in all cases: functional, cell-based
[1] = system: KB; assay: Cytotoxicity against human KB cells after 72 hrs by neutral red assay
Procedure, shortened: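 KB human nasopharynx carcinoma cells grown in D-MEM with 10% fetal calf serum, 2 mM L-glutamine, penicillin G, streptomycin and gentamicin. Seeded at 3 × 10³ cells/mL and exposed to compounds (stocks in DMSO/H₂O 1:9) for 72 h at 37 °C in air/CO₂ 95:5. Living cells stained with neutral red, OD read at 540 nm. IC50 is the concentration reducing growth to 50% of control. Taxotere reference.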

[2] = system: KB; assay: Cytotoxicity against human KB cells at 100 ug/mL after 72 hrs by neutral red assay
[3] = system: MCF7; assay: Cytotoxicity against human MCF7 cells
[4] = system: HT-29; assay: Cytotoxicity against human HT-29 cells
[5] = Cytotoxicity against human MCF7/R cells; conditions: MCF7R

SMILES	IC50 [1]	Activity [2]	also measured
COc1c2c(cc3c1[C@@H]1OC(=O)[C@H]([C@@H]3c3ccc4c(c3)OCO4)[C@@H]1CO)OCO2 [NEOCLEISTANTOXIN]	1400 nM	–	–
COc1c2c(cc3c1[C@H]1C(=O)OC[C@H]1[C@H](C(=O)NCc1ccco1)[C@@H]3c1ccc3c(c1)OCO3)OCO2	–	inactive	–
COc1c2c(cc3c1[C@H]1C(=O)OC[C@H]1[C@H](C(=O)NCc1ccc(Cl)c(Cl)c1)[C@@H]3c1ccc3c(c1)OCO3)OCO2	–	inactive	–
COc1c2c(cc3c1[C@H]1C(=O)OC[C@H]1[C@H](C(=O)NCc1ccc(F)cc1)[C@@H]3c1ccc3c(c1)OCO3)OCO2	–	inactive	–
COc1c2c(cc3c1[C@H]1C(=O)OC[C@H]1[C@H](C(=O)NC1CCCCCC1)[C@@H]3c1ccc3c(c1)OCO3)OCO2	26 µg/mL	–	–
COc1c2c(cc3c1[C@H]1C(=O)OC[C@H]1[C@H](C(=O)O)[C@@H]3c1ccc3c(c1)OCO3)OCO2	–	inactive	–
COc1c2c(cc3c1[C@@H](C#N)[C@H]1COC(=O)[C@@H]1[C@@H]3c1ccc3c(c1)OCO3)OCO2	1.2 µg/mL	–	–
COc1c2c(cc3c1[C@H]1C(=O)OC[C@H]1[C@H](C(=O)NC1CCCC1)[C@@H]3c1ccc3c(c1)OCO3)OCO2	–	inactive	–
COc1c2c(cc3c1[C@H]1C(=O)OC[C@H]1[C@H](C(=O)N(Cc1ccccc1)Cc1ccccc1)[C@@H]3c1ccc3c(c1)OCO3)OCO2	–	inactive	–
COc1c2c(cc3c1[C@H]1C(=O)OC[C@H]1[C@H](C(=O)n1ccnc1)[C@@H]3c1ccc3c(c1)OCO3)OCO2	–	inactive	–
COc1c2c(cc3c1[C@H](O)[C@H]1COC(=O)[C@@H]1[C@@H]3c1ccc3c(c1)OCO3)OCO2 [CLEISTANTOXIN]	22 nM	–	IC50 [3]: 36 nM; IC50 [4]: 35 nM; IC50 [5]: 14 nM
COc1c2c(cc3c1[C@H]1C(=O)OC[C@H]1[C@H](C(=O)N1CCCCC1)[C@@H]3c1ccc3c(c1)OCO3)OCO2	42 µg/mL	–	–

Source: ChEMBL document CHEMBL2146402, “Cytotoxic lignans from fruits of Cleistanthus indochinensis: synthesis of cleistantoxin derivatives” (J Nat Prod, 2012)
